Experimental data: ChEMBL document CHEMBL1124805 (J Med Chem, 1990)

Columns and labels:
[1] = biological target: D(1A) dopamine receptor (Rattus norvegicus, UniProt P18901); test: Binding affinity at rat striatal Dopamine receptor D1 using [3H]- SCH-23390 radioligand
[2] = biological target: Dopamine receptor (Bos taurus, UniProt Q95136+P20288); test: Agonistic activity against calf striatal Dopamine receptor using [3H]- ADTN radioligand; format: functional
Summary of the method: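 Calf striatal membranes incubated with the dopamine agonist radioligand (±)-[3H]ADTN at 0.5 nM for 60 min at 25 °C.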

[3] = biological target: D(2) dopamine receptor (Rattus norvegicus, UniProt P61169); test: Binding affinity at rat striatal Dopamine receptor D2 using [3H]- piperone radioligand
[4] = biological target: Dopamine receptors; D1 & D2 (Rattus norvegicus) (UniProt P18901+P61169); test: Ratio of binding affinity of D2 to binding affinity of D1; format: protein assay

D(1A) dopamine receptor, sequence (P18901 whole entry): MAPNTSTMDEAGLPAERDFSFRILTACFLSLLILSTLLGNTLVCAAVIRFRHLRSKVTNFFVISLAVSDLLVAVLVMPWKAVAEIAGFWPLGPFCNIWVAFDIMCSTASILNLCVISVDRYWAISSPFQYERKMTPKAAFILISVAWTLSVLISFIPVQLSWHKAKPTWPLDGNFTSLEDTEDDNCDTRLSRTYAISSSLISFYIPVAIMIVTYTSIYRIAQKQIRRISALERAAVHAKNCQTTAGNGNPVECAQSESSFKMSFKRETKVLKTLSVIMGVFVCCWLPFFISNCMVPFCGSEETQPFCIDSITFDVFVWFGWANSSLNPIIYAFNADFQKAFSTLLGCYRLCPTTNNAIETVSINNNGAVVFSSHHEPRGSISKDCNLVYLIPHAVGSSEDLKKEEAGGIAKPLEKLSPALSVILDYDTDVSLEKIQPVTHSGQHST
D(2) dopamine receptor, sequence (P61169 whole entry): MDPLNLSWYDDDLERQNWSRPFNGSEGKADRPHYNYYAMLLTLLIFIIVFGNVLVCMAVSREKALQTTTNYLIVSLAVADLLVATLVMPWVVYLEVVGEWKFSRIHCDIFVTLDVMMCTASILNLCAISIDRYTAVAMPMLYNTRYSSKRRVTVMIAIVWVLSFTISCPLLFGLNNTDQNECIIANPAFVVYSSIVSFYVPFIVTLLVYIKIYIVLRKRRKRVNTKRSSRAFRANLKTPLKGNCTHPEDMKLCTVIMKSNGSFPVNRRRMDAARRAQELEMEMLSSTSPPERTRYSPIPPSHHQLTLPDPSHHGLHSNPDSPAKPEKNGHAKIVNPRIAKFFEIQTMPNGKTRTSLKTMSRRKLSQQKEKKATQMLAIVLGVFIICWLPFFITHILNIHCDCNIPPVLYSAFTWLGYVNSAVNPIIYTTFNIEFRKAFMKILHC

Row | SMILES | Ki [1] [nM] | Ki [2] [nM] | Ki [3] [nM] | Potency ratio [4]
1 | COc1cc2c3c(c1)-c1c(ccc(O)c1O)C[C@H]3N(C)CC2 | < 10000 | 16.4 | 1.12 | > 9000
2 | CCCN1CCc2cc(OC)cc3c2[C@H]1Cc1ccc(O)c(O)c1-3 | 1780 | 3.84 | 0.17 | 10500
3 | CCCN1CCc2cc(O)cc3c2[C@H]1Cc1ccc(O)c(O)c1-3 | 915 | 1.15 | 0.053 | 17300
4 | CN1CCc2cc(Br)cc3c2[C@H]1Cc1ccc(O)c(O)c1-3 | 106 |  | 17.7 | 6
5 | COc1cc2c3c(c1)-c1c(ccc(O)c1O)C[C@@H]3N(C)CC2 | < 10000 | 162 | 34.7 | > 300
6 | CN1CCc2cc(Cl)cc3c2[C@H]1Cc1ccc(O)c(O)c1-3 | 74.5 |  | 22.3 | 3.3
